Compound activity from PubChem BioAssay.
This is a sample that favours compounds with a hit; in the whole collection about 1.5% have one here.
Rpn11 inh – blocks the human proteasome subunit Rpn11; O00487; calls only at 20 µM; human 26S proteasome, Ub4-pepOG fluorescence polarization; 20S core pre-blocked with epoxomicin; 360,000 compounds, 0.59% hits;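 active means inhibition at 20 µM, scaled to each plate's controls, above about 33%, limit read from the data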
TPT1 inhibitor – inhibitors of Candida albicans tRNA 2'-phosphotransferase TPT1; recombinant caTPT1, FP RNA substrate dephosphorylation; inhibition, % at 5 µM; 300,000 compounds, 0.81% hits; AID 1962;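 active means inhibition above the mean of all tested compounds plus 3 SD, set per screening campaign, cut at about 24% in these data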
CSN inh – inhibitors of human CSN-mediated cullin deneddylation | Q92905 | Purified CSN, SCF-Nedd8-OG deneddylation, fluorescence polarization | inhibition, % at 12.5 µM | 360,000 compounds, 0.38% hits | AID 651999;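 active means pattern-corrected inhibition above about 35%, with an unprinted fluorescence ratio check between 0.5 and 1.5, limit read from the data, passing the limit was not always enough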
Target sequence (Q92905 whole entry, looked up, one chain of several): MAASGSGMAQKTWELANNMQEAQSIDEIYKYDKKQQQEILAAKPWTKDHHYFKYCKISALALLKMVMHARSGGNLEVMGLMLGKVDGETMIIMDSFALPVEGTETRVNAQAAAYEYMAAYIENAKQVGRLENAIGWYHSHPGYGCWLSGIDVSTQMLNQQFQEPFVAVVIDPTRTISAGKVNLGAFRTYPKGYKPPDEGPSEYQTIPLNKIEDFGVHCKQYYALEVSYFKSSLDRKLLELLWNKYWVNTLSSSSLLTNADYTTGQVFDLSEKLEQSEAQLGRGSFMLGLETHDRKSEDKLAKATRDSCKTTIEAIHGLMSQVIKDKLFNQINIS
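Assay system: purified human Csn5 enzyme expressed in HEK293T cells; Input: 0.24 nM Csn5 enzyme, final concentration; Reagent: 10 nM SCFSkp2-Nedd8OG; Compound dosing: 12.5 µM single point; Times: reaction 90 min, room temperature; Technique: fluorescence polarization readout.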
HNF4A DNA FP – change in binding of human HNF4 alpha to DNA. 360,000 compounds, 0.3% hits. P41235. HNF4a-FITC DNA binding, fluorescence polarization, 1 h. activity change, % at 10 µM; in the data active means activity change above about 30%, passing the limit was not always enough
caTPT1 confirm – confirmation of Candida albicans TPT1 inhibitors; shares compounds with TPT1 inhibitor; recombinant caTPT1, fluorescence polarization, RNase T1 coupled; inhibition, % at 5 µM; 2,400 compounds, 74% hits; AID 2149;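 active means inhibition above the primary screen limit, the mean inhibition of all tested compounds plus 3 SD, cut at about 25% in these data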
RNase T1 inh – blocks Aspergillus oryzae RNase T1, a TPT1 counter-screen. inhibition, % at 5 µM. 2,400 compounds, 83% hits. shares compounds with TPT1 inhibitor. RNase T1 cleavage, fluorescence polarization, 1536-well;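 active means inhibition above the solvent-only control well mean plus 3 SD, limit set per screening run, cut at about 23% in these data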;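 further: inhibitors block cleavage so intact labeled substrate keeps polarization high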
Target sequence (P00651 whole entry, looked up): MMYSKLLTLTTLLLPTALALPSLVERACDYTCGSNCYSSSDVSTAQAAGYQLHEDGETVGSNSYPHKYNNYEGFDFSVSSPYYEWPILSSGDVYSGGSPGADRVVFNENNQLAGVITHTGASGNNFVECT
A number is an active result; i = inactive; nt = no result shown.

SMILES | Rpn11 inh | TPT1 inhibitor | CSN inh | HNF4A DNA FP | caTPT1 confirm | RNase T1 inh
CCN(CC)c1ccc(/C=C(/C#N)C(=O)NCc2ccccc2)o1 | nt | 189 | i | i | 197 | 180
COc1ccc2[nH]cc(C=O)c2c1 | i | i | i | i | nt | nt
CCSc1nnc(-c2ccncc2)o1 | i | i | i | i | nt | nt
O=C(Nc1ccc(S(=O)(=O)Nc2nccs2)cc1)c1ccc(=O)[nH]c1 | i | 36 | i | i | 37 | 51
CCOc1ccc(-n2ccnc2SCC(=O)Nc2cc(C)on2)cc1 | i | 119 | i | i | i | i
Cc1sc2nc(COC(=O)c3cccc(S(=O)(=O)N(C)c4ccccc4)c3)[nH]c(=O)c2c1C | nt | 51.7 | i | i | 44.8 | 55.2
COC(=O)C(CCC(=O)CN1C(=O)c2ccccc2C1=O)N1C(=O)c2ccccc2C1=O (centres undefined) | i | nt | i | i | nt | nt
CC(NC(=O)/C=C/c1ccco1)c1nc2ccccc2n1Cc1c(Cl)cccc1Cl (centres undefined) | i | i | i | i | nt | nt
O=C1N/C(=N\S(=O)(=O)Cc2ccccc2)S/C1=C/c1cc([N+](=O)[O-])ccc1O | nt | 68.5 | i | i | 75.2 | 80.1
O=C(CC1C[C@H](C(=O)N2CCCCC2)[C@@]2(CCc3ccccc3)c3[nH]c4ccccc4c3CCN2C1=O)NCc1ccco1 (some centres undefined) | i | nt | i | i | nt | nt
O=C(/C=C/N1CCOCC1)c1coc2ccccc12 | i | 25.5 | i | i | i | i
O=C(N/N=C/c1cccnc1)c1cc2ccccc2o1 | i | i | i | i | nt | nt
COc1ccc(NC(=O)/C(C#N)=C/c2ccc(Br)o2)cc1 | i | i | i | i | nt | nt
Cn1c(NCc2ccccc2F)nc2cc(-c3cccc(C(F)(F)F)c3)sc2c1=O | i | nt | i | i | nt | nt
COc1ccc(/C=C2\SC(=S)N(CCCC(=O)Nc3ccccn3)C2=O)cc1OC | i | 32.1 | i | i | 52.5 | 64.2
O=C(N/N=C\c1c(O)ccc2ccccc12)c1cncc(Br)c1 | nt | 136 | i | i | 151 | 138
COc1nn(-c2nc(-c3ccccc3)cc(C(F)(F)F)n2)cc1[N+](=O)[O-] | i | 54.5 | i | i | i | i
COc1ccc(C(=O)OCC(=O)c2ccc3[nH]c(=O)[nH]c3c2)c(OC)c1OC | i | nt | i | i | nt | nt
Cc1ccc(CSCC2Nc3ccc(C(=O)N4CCN(c5cccc(C)c5)C(C)C4)cc3NC2=O)cc1 (centres undefined) | nt | 110 | nt | nt | i | 33
O=C(/C=C/N1CCOCC1)c1cc2ccccc2o1 | i | 25.5 | i | i | i | i
COc1ccc(/C=N/Nc2ccc([N+](=O)[O-])cc2)cc1O | nt | 82 | i | 44 | 98 | 106
CC(C)c1ccc(/C=C2\CC/C(=C\C=N\N(C)C)C2=O)cc1 | i | 80.2 | i | i | 74.9 | 82.1
C/C(=N/Nc1ccc([N+](=O)[O-])cc1)c1ccc(C)cc1C | i | 26 | i | i | 36 | 47
CCOc1cc2c(c3c1C(c1ccccc1)N(S(=O)(=O)c1ccc(C)cc1)C3)C(=O)C=CC2=O (centres undefined) | i | nt | i | i | nt | nt
COc1ccc(-n2c(O)c(/C=N/NS(=O)(=O)c3cccc([N+](=O)[O-])c3)c3ccccc3c2=O)cc1OC | nt | 69.9 | i | i | 114.7 | 118.5
SMILES | Rpn11 inh | TPT1 inhibitor | CSN inh | HNF4A DNA FP | caTPT1 confirm | RNase T1 inh
COCCN(CC(=O)Nc1ccccc1C(F)(F)F)C(=O)/C=C/c1ccc2ccccc2n1 | i | nt | i | i | nt | nt
CCOC(=O)C1=C(C)N=c2s/c(=C\c3ccc(OCC(=O)O)cc3)c(=O)n2C1c1ccc(OC(C)C)cc1 (centres undefined) | i | i | i | i | nt | nt
O=C(Nc1ccccc1)c1cc(C2CCCN(C(=O)OCc3ccccc3)C2)on1 (centres undefined) | i | nt | i | i | nt | nt
N#C/C(=C\c1ccc(O)cc1)C(=O)NCc1ccccc1 | i | i | i | i | nt | nt
CN1/C(=C\C=C(/C#N)C(=O)Nc2ccc(Cl)cc2)C(C)(C)c2ccccc21 | i | 112.1 | i | i | 35.5 | 51.9
Cc1cc(/C=C2\NC(=S)N(C)C2=O)ccc1N1CCCC1 | nt | 137.4 | i | i | 128.2 | 122.0
COc1cc(/C=C(/C#N)c2nc3ccccc3[nH]2)ccc1OC(=O)c1ccco1 | i | i | i | i | nt | nt
O=C(CN1C(=O)S/C(=C/c2ccc(N3CCOCC3)cc2)C1=O)N1CCOCC1 | nt | 40.3 | i | i | 61.2 | 72.7
COCCn1c(Cc2ccccc2)nnc1SC(C)C(=O)NC1CC1 (centres undefined) | i | nt | i | i | nt | nt
COC(=O)C[C@H]1C[C@H]2c3cc(NC(=O)Nc4ccc(C(F)(F)F)cc4)ccc3O[C@H]2[C@@H](CO)O1 | i | nt | i | i | nt | nt
CCCN(CC(=O)Nc1ccccc1C)C(=O)/C=C/c1ccc(OCC)c(OC)c1 | i | nt | i | i | nt | nt
Cc1[nH]c2ccccc2c1/C=C(\C#N)C(=O)NCc1ccccc1 | i | 31 | i | i | 41 | 49
CCC(=O)Nc1ccc(C(=O)COC(=O)Cc2ccsc2)cc1 | i | nt | i | i | nt | nt
Cc1ccc(N=C2NC(=O)/C(=C\c3ccco3)S2)cc1 | i | i | i | i | nt | nt
CN(C)c1cccc(CNC(=O)c2csc(COCCO)n2)c1 | i | nt | i | i | nt | nt
CN1CCN(S(=O)(=O)c2ccc(Sc3nnc(-c4cccs4)n3-c3ccccc3)nc2)CC1 | i | 34 | i | i | i | i
NNC(=O)CSc1cccc2cccnc12 | i | i | i | i | nt | nt
Nc1nc(-c2ccccc2)c(-c2ccc([N+](=O)[O-])cc2)s1 | i | 40.3 | i | i | 51.1 | 68.9
c1ccc(-c2ccccc2OCCCN2CCCCCC2)cc1 | i | i | i | i | nt | nt
CCCN1C(=O)/C(=C/c2ccc(N3CCCC3)c(C)c2)NC1=S | nt | 133.9 | i | i | 139.1 | 130.1
CC(C)(C)S(=O)(=O)N1Cc2ccc(CO)cc2[C@@H]1CCO | i | nt | i | i | nt | nt
Cc1cc2c(cc1C)C(c1cccc([N+](=O)[O-])c1)CC(=O)N2 (centres undefined) | i | 52.9 | i | i | i | 31.6
CCOC(=O)c1sc(/N=C/c2c(C)[nH]n(-c3ccccc3)c2=O)c(C#N)c1C | nt | 30 | nt | nt | 120 | 124
Clc1ccc(Cn2c(/C=C/c3ccco3)nc3ccccc32)cc1 | nt | 29.1 | i | i | 33.7 | 46.4
CN1CCN(c2ccc(CNC(=O)C3(C)Cc4c(-c5ccc6c(c5)OCO6)ccnc4O3)cc2)CC1 (centres undefined) | i | nt | i | i | nt | nt
SMILES | Rpn11 inh | TPT1 inhibitor | CSN inh | HNF4A DNA FP | caTPT1 confirm | RNase T1 inh
Cc1cccc(N2CCN(C(=O)c3ccc(N4CCCC4=O)cc3)CC2C)c1 (centres undefined) | i | i | i | i | nt | nt
COC(=O)Cc1cn(-c2ncc(C(F)(F)F)cc2Cl)c2ccccc12 | i | i | i | i | nt | nt
CN1/C(=C/C2CC(=O)NC2=O)C(C)(C)c2ccccc21 (centres undefined) | i | i | i | i | nt | nt
Oc1[nH]c(=S)sc1/C=C1\C(c2ccccc2)=Nc2ccccc21 | nt | 138 | i | 95 | 130 | 136
Cc1cc(N2C(=O)C(O)=C(C(=O)c3cc4ccccc4o3)C2c2cccs2)no1 (centres undefined) | i | 40.8 | i | i | 29.9 | 39.5
CCOC(=O)C1C(C(=O)OCC)C2C(=O)C3C(C(=O)OCC)C(C(=O)OCC)C3C(=O)C12 (centres undefined) | i | nt | i | i | nt | nt
O=C(CCN1C(=O)/C(=C/c2cccs2)SC1=S)Nc1ccc(C(=O)O)cc1 | i | 30.7 | i | i | 28.6 | 38.5
CN1Cc2sc(NC(=S)NC(=O)c3ccccc3)c(C#N)c2CC1(C)C | nt | 97.4 | nt | nt | 85.0 | 90.2
